By inhibition is commonly meant the percentage by which the read-out fell short of the control. Broadly, the solubility is how much of the substance goes into solution per volume. One may read the EC50 as the concentration at which the effect is half-maximal. As usually defined, the IC50 is the point on the concentration scale where inhibition reaches its midpoint. The term IC20 denotes the point of the concentration-response curve where the effect stands at 20%. Broadly, the Cmax is the peak of the concentration-time curve. The term Tmax denotes the time from dosing to the highest level. By clearance is commonly meant the volume of plasma or blood freed of the substance per unit of time. In general, bioavailability refers to the share of a dose that reaches the circulation, judged against a reference dose that is usually intravenous.

These results are taken from ChEMBL document CHEMBL1764953, “Discovery of orally active carboxylic acid derivatives of 2-phenyl-5-trifluoromethyloxazole-4-carboxamide as potent diacylglycerol acyltransferase-1 inhibitors for the potential treatment of obesity and diabetes” (J Med Chem, 2011).

Some results are limits rather than exact numbers.

Data set [1] addresses T1, hERG (Homo sapiens, UniProt Q12809). Kind of data set: Inhibition of human ERG-mediated current expressed in CHO cells at 1 uM by patch clamp method. It is filed as cell-based. The settings on record: CHO cells expressing human ERG. In a few lines:
(§1)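 hERG-transfected CHO cells on automated whole-cell patch clamp at a holding potential of −80 mV; 1 s depolarizing pulse at 0.1 Hz; tail current measured at −40 mV. Sequence: 0.3% DMSO vehicle, three ascending log-interval concentrations up to 30 μM or the solubility limit, then 1 μM E-4031. At least 3 cells per compound; data normalized to vehicle and fitted with the Hill equation.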
In general terms: Patch clamp records ionic current or voltage across a cell membrane.

A short description of data set [2]: Solubility of the compound at mp 217 degC. It is filed as physicochemical.
In data set [3] the target is T2, Diacylglycerol O-acyltransferase 1 (Homo sapiens, UniProt O75907).
T2 sequence (O75907 whole entry): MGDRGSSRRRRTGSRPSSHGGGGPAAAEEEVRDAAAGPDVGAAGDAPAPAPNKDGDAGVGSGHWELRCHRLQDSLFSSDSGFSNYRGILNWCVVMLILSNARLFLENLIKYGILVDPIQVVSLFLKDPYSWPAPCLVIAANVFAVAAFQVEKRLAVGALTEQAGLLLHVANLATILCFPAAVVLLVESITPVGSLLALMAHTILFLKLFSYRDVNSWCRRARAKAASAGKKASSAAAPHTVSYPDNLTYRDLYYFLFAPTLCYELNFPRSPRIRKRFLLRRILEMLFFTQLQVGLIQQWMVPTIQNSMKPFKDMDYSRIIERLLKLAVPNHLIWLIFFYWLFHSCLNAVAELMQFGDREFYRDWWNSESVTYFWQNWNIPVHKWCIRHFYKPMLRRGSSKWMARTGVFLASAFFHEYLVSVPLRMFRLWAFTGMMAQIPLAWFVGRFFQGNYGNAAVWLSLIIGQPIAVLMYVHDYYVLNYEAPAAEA
Kind of data set: Inhibition of human DGAT1 expressed in CHO-K1 cells after 1 hr using 14C palmitic acid.

Data set [4] deals with T2, Diacylglycerol O-acyltransferase 1. Kind of data set: Inhibition of human DGAT1 expressed in baculovirus infected insect cells after 1 hr using palmitoyl-1-14C-coenzyme A by phospholipid flashplate assay.
Data set [5] addresses T1, hERG. Kind of data set: Inhibition of human ERG-mediated current expressed in CHO cells at 30 uM by patch clamp method. It is filed as cell-based. The settings on record: CHO cells expressing human ERG. In a few lines:
as §1

Data set [6] deals with T1, hERG. Kind of data set: Inhibition of human ERG-mediated current expressed in CHO cells by patch clamp method. It is filed as cell-based. The settings on record: CHO cells expressing human ERG. In a few lines:
as §1

A short description of data set [7]: Cmax in diet-induced obese mouse plasma at 25 mg/kg administered as suspension. It is filed as ADME, organism-based. Set-up: dose 25 mg/kg.
Data set [8] addresses T1, hERG. Nature of the data set: Inhibition of human ERG-mediated current expressed in CHO cells at 3 uM by patch clamp method. It is filed as cell-based. The settings on record: CHO cells expressing human ERG. The procedure, abridged: as §1
A short description of data set [9]: Tmax in diet-induced obese mouse at 25 mg/kg administered as suspension. The settings on record: in vivo. In kind it is ADME, organism-based. Set-up: dose 25 mg/kg.
The target of data set [10] is T1, hERG. Nature of the data set: Inhibition of human ERG.
Data set [11] is filed under the species Cavia porcellus. Nature of the data set: Cardiotoxicity in guinea pig Langendorff heart model assessed as QT QT prolongation. It is filed as toxicity.
Data set [12] in a line: Clearance in rat at 5 mg/kg, iv. It is filed as ADME, organism-based. Set-up: dose 5 mg/kg, route intravenous. The settings on record: in vivo.
Data set [13] relates to Rattus norvegicus. Nature of the data set: Antiobesity activity in diet-induced obese rat assessed as reduction in body weight gain at 25 mg/kg, po qd. Set-up: scale not given: the % may be the effect or the level left. It is filed as functional.
Data set [14] in a line: Oral bioavailability in rat at 5 mg/kg. It is filed as ADME, organism-based. Particulars: in vivo.

T1 sequence (Q12809 whole entry): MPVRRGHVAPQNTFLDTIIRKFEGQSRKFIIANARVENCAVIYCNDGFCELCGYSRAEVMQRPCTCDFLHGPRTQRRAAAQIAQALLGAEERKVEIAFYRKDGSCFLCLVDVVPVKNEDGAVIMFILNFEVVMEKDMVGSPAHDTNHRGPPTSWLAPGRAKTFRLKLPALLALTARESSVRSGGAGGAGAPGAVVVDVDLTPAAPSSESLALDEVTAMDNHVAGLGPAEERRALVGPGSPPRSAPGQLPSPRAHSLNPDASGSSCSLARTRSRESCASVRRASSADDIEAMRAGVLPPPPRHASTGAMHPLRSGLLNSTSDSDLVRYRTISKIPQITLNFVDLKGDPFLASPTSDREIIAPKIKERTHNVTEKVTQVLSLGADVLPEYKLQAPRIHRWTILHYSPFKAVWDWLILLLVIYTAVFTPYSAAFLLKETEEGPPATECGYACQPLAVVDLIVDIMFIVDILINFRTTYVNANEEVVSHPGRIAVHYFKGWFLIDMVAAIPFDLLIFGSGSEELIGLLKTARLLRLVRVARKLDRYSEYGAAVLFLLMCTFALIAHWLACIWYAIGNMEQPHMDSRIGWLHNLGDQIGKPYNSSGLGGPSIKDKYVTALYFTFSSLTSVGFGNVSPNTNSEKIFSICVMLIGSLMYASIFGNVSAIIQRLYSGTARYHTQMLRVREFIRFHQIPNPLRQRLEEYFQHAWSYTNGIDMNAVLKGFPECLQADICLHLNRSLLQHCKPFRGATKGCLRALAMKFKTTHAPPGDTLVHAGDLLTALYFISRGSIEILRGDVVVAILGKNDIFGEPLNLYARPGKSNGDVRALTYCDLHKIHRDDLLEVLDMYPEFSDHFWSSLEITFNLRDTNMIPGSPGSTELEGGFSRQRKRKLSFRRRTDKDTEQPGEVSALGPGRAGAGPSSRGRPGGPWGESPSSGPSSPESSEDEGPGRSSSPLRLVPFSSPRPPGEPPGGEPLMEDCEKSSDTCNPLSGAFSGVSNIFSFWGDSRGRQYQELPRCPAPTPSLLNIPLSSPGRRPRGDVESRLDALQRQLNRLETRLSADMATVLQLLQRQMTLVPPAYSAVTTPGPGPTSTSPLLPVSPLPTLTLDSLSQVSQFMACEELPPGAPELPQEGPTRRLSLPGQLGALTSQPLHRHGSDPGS

`O=C(Nc1ccc(N2CC(F)(F)C2)nc1)c1nc(-c2ccccc2)oc1C(F)(F)F` returned an inhibition at 1 µM in data set [1] of 17%. Also, the solubility in [2] is less than 1 µg/mL. The EC50 in [3] was 25000 nM. The compound further showed an IC50 in [4] of 16 nM.
In data set [5], `O=C(O)COC1CN(c2ccc(NC(=O)c3nc(-c4ccccc4)oc3C(F)(F)F)cn2)C1` displayed an inhibition at 30 µM of 12%.
Still for that read-out and setting: for `COCCN(C)c1ccc(N(C)C(=O)c2nc(-c3ccccc3)oc2C(F)(F)F)cn1` the value was 34%.
On the same count and under the same terms, next, `COCCN(C)c1ccc(NC(=O)c2nc(C)oc2C(F)(F)F)cn1`: 37%.
With `COC(=O)N1CCC(c2ccc(NC(=O)c3nc(-c4ccccc4)oc3C(F)(F)F)cn2)CC1`, the inhibition at 1 µM in [1] came to 16%.
In data set [6], `CCOC1CN(c2ccc(NC(=O)c3nc(-c4ccccc4)oc3C(F)(F)F)cn2)C1` yielded an IC20 of 370 nM.
`O=C(Nc1ccc(C2CCN(C(=O)C3CC3)CC2)cc1)c1nc(-c2ccccc2)oc1C(F)(F)F`: the concentration in [7] peaked (Cmax) at 76 ng/mL. Moreover, 3 µM produced 13% inhibition in data set [8]. The Tmax in data set [9] was 1 h.
With `COCCN(C)c1ccc(NC(=O)c2nc(-c3ccccc3)oc2C(F)(F)F)cc1`, the inhibition at 1 µM in [1] turned out to be 18%.
Turning to `O=C(Nc1cnc(N2CC[C@H](O)C2)nc1)c1nc(-c2ccccc2)oc1C(F)(F)F`, the 20% effect level in data set [6] (IC20) was put at 10000 nM.
`COC(=O)N1CCN(c2ncc(NC(=O)c3nc(-c4ccccc4)oc3C(F)(F)F)cn2)CC1` gave an inhibition at 1 µM in data set [1] of 28%.
Take `COCCN(C)c1ncc(NC(=O)c2nc(-c3ccccc3)oc2C(F)(F)F)cn1`: in data set [6], the concentration for an effect of 20% (IC20) was found to be 1500 nM.
On the same count and under the same terms, next, `O=C(Nc1ccc(N2CCN(C(=O)[C@H]3CC[C@@H](C(=O)O)CC3)CC2)cc1)c1nc(-c2ccccc2)oc1C(F)(F)F`: more than 10000 nM.
The same measure, in the same setting: next, `O=C(Nc1ccc(C2CCN(C(=O)C3CC3)CC2)nc1)c1nc(-c2ccccc2)oc1C(F)(F)F`: 1730 nM.
As to `COCCN(C)c1ccc(NC(=O)c2nc(-c3ccccc3)oc2C(F)(F)F)cn1`, the IC20 in [10] and in data set [6] was 200 nM in each case. In addition, the Activity entry in [11] was “Toxic”; in data set [13] it was 4.3%. In addition, the clearance in data set [12] is 13.5 mL/min/kg. Moreover, the bioavailability in data set [14] turned out to be 77%.
`O=C(Nc1ccc(N2CCN(C(=O)C3CC3)CC2)nc1)c1nc(-c2ccccc2)oc1C(F)(F)F` registered an IC20 in [6] of 180 nM.
For `O=C(Nc1ccc(C2CCN(C(=O)[C@H]3CC[C@@H](C(=O)O)CC3)CC2)cc1)c1nc(-c2ccccc2)oc1C(F)(F)F`, at 3 µM the inhibition in [8] was 21%. Besides, the EC50 in data set [3] worked out at 220 nM. In data set [4], this compound yielded an IC50 of 82 nM.
`CCOC(=O)N1CCN(c2ccc(NC(=O)c3nc(-c4ccccc4)oc3C(F)(F)F)cn2)CC1` returned an IC20 in [6] of 800 nM.
Regarding `COC(=O)N1CCC(c2ccc(NC(=O)c3nc(-c4ccccc4)oc3C(F)(F)F)cc2)CC1`, in [7], the peak concentration (Cmax) was less than 10 ng/mL.
Take `COC(=O)N1CCN(c2ccc(NC(=O)c3nc(-c4ccccc4)oc3C(F)(F)F)cc2)CC1`: in data set [8], the inhibition at 3 µM worked out at 16%.
`COC(=O)N1CCN(c2ccc(NC(=O)c3nc(-c4ccccc4)oc3C(F)(F)F)cn2)CC1` displayed an IC20 in data set [6] of 1940 nM.
`O=C(Nc1ccc(N2CCN(C(=O)C3CC3)CC2)cc1)c1nc(-c2ccccc2)oc1C(F)(F)F` yielded an inhibition at 3 µM in data set [8] of 35%.
Turning to `O=C(Nc1ccc(N2CCN(C(=O)[C@H]3CC[C@H](C(=O)O)CC3)CC2)cc1)c1nc(-c2ccccc2)oc1C(F)(F)F`, the inhibition at 1 µM in [1] stood at 5%.
